ChEMBL document CHEMBL1130116, “Synthesis and antimetastatic activity of L-iduronic acid-type 1-N-iminosugars” (1997)

Legend:
B16 [1] = test: Number of cells invaded in cell invasion assay by incubating with 870 uM of compound for 3 hr; type: functional, Mus musculus
Summary of the method: (§1)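 B16 BL6 cells were cultured with compound for 72 or 24 h at 37 °C, then lifted with 0.08% sodium citrate (10 min, 37 °C), washed twice and resuspended at 1×10^6/mL in RPMI 1640 + 0.1% BSA. 100 μL went onto filters coated with 5 μg Matrigel then 10 μg laminin, with the same medium below. Incubation was 3 or 4 h at 37 °C, 5% CO2. Filters were wiped, methanol-fixed and hematoxylin-stained; invaded cells were counted in five 0.3 mm² fields (200×). Triplicates, mean ± SD; % inhibition is versus untreated cells.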

Mus musculus [2] = species on record: Mus musculus; test: Number of tumor nodules at 90 uM of compound in mice(Range 20-7 ); type: functional
Summary of the method: (§2)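 B16 BL6 cells (3×10^5) were precultured 24 h in DMEM/FBS (37 °C, 5% CO2), then exposed to compound for 72 or 24 h. Cells were detached with 0.05% trypsin/0.02% EDTA, and 1×10^5 cells in 0.1 mL cation-free DPBS were injected into the tail vein of female BDF1 mice (7 weeks, five per group).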

Mus musculus [3] = species on record: Mus musculus; test: % inhibition of metastasis at 30 uM in mice; type: functional; summary of the method: as §2
Mus musculus [4] = species on record: Mus musculus; test: Cell growth at 150 uM concentration in mice; type: functional
Summary of the method: (§3)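 B16 BL6 cells (3×10^5) were precultured 24 h in DMEM/FBS at 37 °C, 5% CO2, then incubated with or without compound for 72 or 24 h under the same conditions. After 0.05% trypsin/0.02% EDTA release, cells were suspended in 1 mL divalent cation-free DPBS and reported as cells per mL before tail-vein injection into BDF1 mice.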

B16 [5] = test: Number of cells invaded in cell invasion assay by incubating with 580 uM of compound for 3 hr; type: functional, Mus musculus; summary of the method: as §1
Mus musculus [6] = species on record: Mus musculus; test: Cell growth at 30 uM concentration in mice; type: functional; summary of the method: as §3
B16 [7] = test: Compound was tested in vitro, for inhibitory effect on B16BL6 cell invasion, by incubating with 870 uM of compound for 3 hr; type: functional, Mus musculus; summary of the method: as §1
Mus musculus [8] = species on record: Mus musculus; test: Cell growth at 90 uM concentration in mice; type: functional; summary of the method: as §3
Mus musculus [9] = species on record: Mus musculus; test: % inhibition of metastasis at 150 uM in mice; type: functional; summary of the method: as §2
Mus musculus [10] = species on record: Mus musculus; test: % inhibition of metastasis at 90 uM in mice; type: functional; summary of the method: as §2
Mus musculus [11] = species on record: Mus musculus; test: Number of tumor nodules at 150 uM of compound in mice(Range 9-1 ); type: functional; summary of the method: as §2
B16 [12] = test: Compound was tested in vitro, for inhibitory effect on B16BL6 cell invasion, by incubating with 580 uM of compound for 3 hr; type: functional, Mus musculus; summary of the method: as §1
Mus musculus [13] = species on record: Mus musculus; test: Number of tumor nodules at 30 uM of compound in mice(Range 129-54 ); type: functional; summary of the method: as §2
Mus musculus [14] = species on record: Mus musculus; test: % inhibition of metastasis at 29 uM in mice; type: functional; summary of the method: as §2
Mus musculus [15] = species on record: Mus musculus; test: Cell growth at 145 uM concentration in mice; type: functional; summary of the method: as §3
Mus musculus [16] = species on record: Mus musculus; test: Cell growth at 29 MicroM concentration in mice; type: functional; summary of the method: as §3
Mus musculus [17] = species on record: Mus musculus; test: % inhibition of metastasis at 145 uM in mice; type: functional; summary of the method: as §2
Mus musculus [18] = species on record: Mus musculus; test: Number of tumor nodules at 87 uM of compound in mice(Range 122-237 ); type: functional; summary of the method: as §2
Mus musculus [19] = species on record: Mus musculus; test: Number of tumor nodules at 145 uM of compound in mice(Range 5-97 ); type: functional; summary of the method: as §2
Mus musculus [20] = species on record: Mus musculus; test: % inhibition of metastasis at 87 uM in mice; type: functional; summary of the method: as §2
Mus musculus [21] = species on record: Mus musculus; test: Number of tumor nodules at 29 uM of compound in mice(Range 200-270 ); type: functional; summary of the method: as §2
Mus musculus [22] = species on record: Mus musculus; test: Cell growth at 87 uM concentration in mice; type: functional; summary of the method: as §3
Mus musculus [23] = species on record: Mus musculus; test: % inhibition of metastasis at 34 uM in mice; type: functional; summary of the method: as §2
Mus musculus [24] = species on record: Mus musculus; test: Number of tumor nodules at 103 uM of compound in mice(Range 160-114 ); type: functional; summary of the method: as §2
Mus musculus [25] = species on record: Mus musculus; test: Cell growth at 34 uM concentration in mice; type: functional; summary of the method: as §3
Mus musculus [26] = species on record: Mus musculus; test: Number of tumor nodules at 172 uM of compound in mice(Range 118-23); type: functional; summary of the method: as §2
Mus musculus [27] = species on record: Mus musculus; test: Cell growth at 103 uM concentration in mice; type: functional; summary of the method: as §3
Mus musculus [28] = species on record: Mus musculus; test: Cell growth at 172 uM concentration in mice; type: functional; summary of the method: as §3
Mus musculus [29] = species on record: Mus musculus; test: Number of tumor nodules at 34 uM of compound in mice(Range 165-133 ); type: functional; summary of the method: as §2
Mus musculus [30] = species on record: Mus musculus; test: % inhibition of metastasis at 172 uM in mice; type: functional; summary of the method: as §2
Mus musculus [31] = species on record: Mus musculus; test: % inhibition of metastasis at 103 uM in mice; type: functional; summary of the method: as §2
Mus musculus [32] = species on record: Mus musculus; test: Number of tumor nodules at 103 uM of compound in mice(Range 136-64 ); type: functional; summary of the method: as §2
Mus musculus [33] = species on record: Mus musculus; test: Cell growth at 34 MicroM concentration in mice; type: functional; summary of the method: as §3
Mus musculus [34] = species on record: Mus musculus; test: Number of tumor nodules at 172 uM of compound in mice(Range 136-84 ); type: functional; summary of the method: as §2
Mus musculus [35] = species on record: Mus musculus; test: Number of tumor nodules at 34 uM of compound in mice(Range 169-115 ); type: functional; summary of the method: as §2
Mus musculus [36] = species on record: Mus musculus; test: Cell growth at 78 uM concentration in mice; type: functional; summary of the method: as §3
Mus musculus [37] = species on record: Mus musculus; test: Number of tumor nodules at 26 uM of compound in mice(Range 148-276 ); type: functional; summary of the method: as §2
B16 [38] = test: Number of cells invaded in cell invasion assay by incubating with 258 uM of compound for 4 hr; type: functional, Mus musculus; summary of the method: as §1
B16 [39] = test: Number of cells invaded in cell invasion assay by incubating with 129 uM of compound for 4 hr; type: functional, Mus musculus; summary of the method: as §1
Mus musculus [40] = species on record: Mus musculus; test: % inhibition of metastasis at 129 uM in mice; type: functional; summary of the method: as §2
B16 [41] = test: Compound was tested in vitro, for inhibitory effect on B16BL6 cell invasion, by incubating with 129 uM of compound for 4 hr; type: functional, Mus musculus; summary of the method: as §1
B16 [42] = test: Number of cells invaded in cell invasion assay by incubating with 518 uM of compound for 4 hr; type: functional, Mus musculus; summary of the method: as §1
Mus musculus [43] = species on record: Mus musculus; test: % inhibition of metastasis at 26 uM in mice; type: functional; summary of the method: as §2
Mus musculus [44] = species on record: Mus musculus; test: % inhibition of metastasis at 78 uM in mice; type: functional; summary of the method: as §2
B16 [45] = test: Compound was tested in vitro, for inhibitory effect on B16BL6 cell invasion, by incubating with 258 uM of compound for 4 hr; type: functional, Mus musculus; summary of the method: as §1
Mus musculus [46] = species on record: Mus musculus; test: Number of tumor nodules at 129 uM of compound in mice(Range 13-87 ); type: functional; summary of the method: as §2
Mus musculus [47] = species on record: Mus musculus; test: Number of tumor nodules at 78 uM of compound in mice(Range 89-120 ); type: functional; summary of the method: as §2
B16 [48] = test: Compound was tested in vitro, for inhibitory effect on B16BL6 cell invasion, by incubating with 518 uM of compound for 4 hr; type: functional, Mus musculus; summary of the method: as §1
Mus musculus [49] = species on record: Mus musculus; test: Cell growth at 129 uM concentration in mice; type: functional; summary of the method: as §3
Mus musculus [50] = species on record: Mus musculus; test: Cell growth at 26 uM concentration of the compound; type: functional; summary of the method: as §3

CC(=O)NC1NCC(C(=O)O)C(N=C(N)N)C1O (stereo not given)
No. of invaded cells (B16 [1]): 17.7
No. of lung metastasis (Mus musculus [2]): 13.2
Inhibition (Mus musculus [3]): 40.1%
No. of cells (Mus musculus [4]): 1.9e+07 mL
No. of invaded cells (B16 [5]): 23.7
No. of cells (Mus musculus [6]): 1.9e+07 mL
Inhibition (B16 [7]): 58.9%
No. of cells (Mus musculus [8]): 1.7e+07 mL
Inhibition (Mus musculus [9]): 97%
Inhibition (Mus musculus [10]): 91%
No. of lung metastasis (Mus musculus [11]): 4.4
Inhibition (B16 [12]): 44.8%
No. of lung metastasis (Mus musculus [13]): 88.2

NC1C(C(=O)O)CNC(NC(=O)C(F)(F)F)C1O (stereo not given)
Inhibition (Mus musculus [14]): 3.8%
No. of cells (Mus musculus [15]): 1.4e+06 mL
No. of cells (Mus musculus [16]): 1.6e+06 mL
Inhibition (Mus musculus [17]): 75.5%
No. of lung metastasis (Mus musculus [18]): 157.8
No. of lung metastasis (Mus musculus [19]): 62.4
Inhibition (Mus musculus [20]): 38.1%
No. of lung metastasis (Mus musculus [21]): 245.4
No. of cells (Mus musculus [22]): 1.6e+06 mL

CC(=O)N[C@H]1NC[C@@H](C(=O)O)[C@H](N)[C@H]1O
Inhibition (Mus musculus [23]): 0%
No. of lung metastasis (Mus musculus [24]): 129.4
No. of cells (Mus musculus [25]): 1.4e+07 mL
No. of lung metastasis (Mus musculus [26]): 82
No. of cells (Mus musculus [27]): 1.4e+07 mL
No. of cells (Mus musculus [28]): 1.8e+07 mL
No. of lung metastasis (Mus musculus [29]): 147.2
Inhibition (Mus musculus [30]): 44.3%
Inhibition (Mus musculus [31]): 12.1%

CC(=O)N[C@H]1NC[C@@H](C(=O)O)[C@H](N)[C@@H]1O
No. of lung metastasis (Mus musculus [32]): 108.8
No. of cells (Mus musculus [33]): 1.6e+07 mL
Inhibition (Mus musculus [23]): 1.4%
No. of lung metastasis (Mus musculus [34]): 101.6
No. of cells (Mus musculus [27]): 2.1e+07 mL
No. of cells (Mus musculus [28]): 1.6e+07 mL
No. of lung metastasis (Mus musculus [35]): 145.2
Inhibition (Mus musculus [30]): 30.9%
Inhibition (Mus musculus [31]): 26.6%

N=C(N)NC1C(C(=O)O)CNC(NC(=O)C(F)(F)F)C1O (stereo not given)
No. of cells (Mus musculus [36]): 1.3e+06 mL
No. of lung metastasis (Mus musculus [37]): 219
No. of invaded cells (B16 [38]): 1.3
No. of invaded cells (B16 [39]): 0.9
Inhibition (Mus musculus [40]): 81%
Inhibition (B16 [41]): 61.1%
No. of invaded cells (B16 [42]): 0.9
Inhibition (Mus musculus [43]): 14.1%
Inhibition (Mus musculus [44]): 58.8%
Inhibition (B16 [45]): 44.4%
No. of lung metastasis (Mus musculus [46]): 48.4
No. of lung metastasis (Mus musculus [47]): 105.6
Inhibition (B16 [48]): 63.9%
No. of cells (Mus musculus [49]): 1.5e+06 mL
No. of cells (Mus musculus [50]): 1.9e+06 mL
